Experimental data reported in ChEMBL document CHEMBL1156809, “Synthesis and anticonvulsant activities of (R)-N-(4'-substituted)benzyl 2-acetamido-3-methoxypropionamides” (J Med Chem, 2010).
Activity calls are given as the source filed them. No cut-off for these calls is given here.

What was measured:
[1] = Behavioral toxicity in po dosed albino Sprague-Dawley rat; assay type: organism-based; conditions: in vivo
In short: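 Behavioral toxicity was recorded as observed effects in rats after oral administration, within the NINDS ASP screen.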

Rattus norvegicus [2] = assay: Protective index, ratio of TD50 for po dosed albino Sprague-Dawley rat to ED50 for po dosed albino Sprague-Dawley rat; assay type: functional
In short: (§1)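 Protective index was calculated as TD50/ED50 for the same species and route: mouse ip (rotorod TD50, MES ED50) and rat po.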

Rattus norvegicus [3] = assay: Anticonvulsant activity against subcutaneous metrazole-induced seizures in albino Sprague-Dawley rat at 300 mg/kg, ip after 4 hrs; assay type: functional, organism-based; design: dose 300 mg/kg
Mus musculus [4] = assay: Anticonvulsant activity against subcutaneous metrazole-induced seizures in albino CF1 mouse at 300 mg/kg, ip after 0.5 hrs; assay type: functional, organism-based; design: dose 300 mg/kg
In short: (§2)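 Subcutaneous Metrazol seizure test under the NINDS ASP, using ip dosing to mice, typically at 300 mg/kg. Protection was assessed at 0.5 and 4 h.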

Mus musculus [5] = assay: Anticonvulsant activity against subcutaneous metrazole-induced seizures in albino CF1 mouse at 300 mg/kg, ip after 4 hrs; assay type: functional, organism-based; design: dose 300 mg/kg; in short: as §2
Rattus norvegicus [6] = assay: Anticonvulsant activity against subcutaneous metrazole-induced seizures in albino Sprague-Dawley rat at 300 mg/kg, ip after 0.5 hrs; assay type: functional, organism-based; design: dose 300 mg/kg
Mus musculus [7] = assay: Protective index, ratio of TD50 for ip dosed albino CF1 mouse to ED50 for ip dosed albino CF1 mouse; assay type: functional; in short: as §1
Rattus norvegicus [8] = assay: Anticonvulsant activity against in ip dosed albino Sprague-Dawley rat hippocampal kindled seizure model assessed as after-discharge duration after 0.5 hrs; assay type: functional, Hippocampus
In short: (§3)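 Rats were given compounds intraperitoneally in the rapid hippocampal kindling model under the NINDS ASP. Racine seizure score and after-discharge duration (sec) were recorded before and after dosing. Where determined, ED50 (mg/kg) is given with an interval.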

Mus musculus [9] = assay: Anticonvulsant activity in ip dosed albino CF1 mouse seizure model assessed as protection against hind limb extension by MES test; assay type: functional; conditions: albino CF1, Hindlimb
In short: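 Maximal electroshock seizure test run by the NINDS ASP (Stables and Kupferberg procedures). Compounds were given intraperitoneally to mice, and the ED50 for seizure protection is reported in mg/kg.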

Rattus norvegicus [10] = assay: Anticonvulsant activity in po dosed albino Sprague-Dawley rat seizure model assessed as protection against hind limb extension by MES test; assay type: functional; conditions: Hindlimb
In short: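 MES seizure protection was tested in Sprague Dawley rats dosed orally, through the NINDS ASP. The ED50 is expressed in mg/kg.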

[11] = Neurological toxicity in ip dosed albino CF1 mouse assessed as neurological impairment by rotarod test; assay type: organism-based; conditions: in vivo
In short: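 Neurological impairment was measured with the rotorod test in mice dosed intraperitoneally. The median dose (TD50, mg/kg) was determined only for compounds with significant MES activity.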

Rattus norvegicus [12] = assay: Anticonvulsant activity against in ip dosed albino Sprague-Dawley rat hippocampal kindled seizure model assessed as decrease in seizures after 0.5 hrs; assay type: functional; conditions: Hippocampus; in short: as §3

Row | Structure (SMILES) | TD50 [1] | PI (Rattus norvegicus [2]) | Activity (Rattus norvegicus [3]) | Activity (Mus musculus [4]) | Activity (Mus musculus [5]) | Activity (Rattus norvegicus [6]) | PI (Mus musculus [7]) | Time (Rattus norvegicus [8]) | ED50 (Mus musculus [9]) | ED50 (Rattus norvegicus [10]) | TD50 [11] | ED50 (Rattus norvegicus [12])
1 | COC[C@@H](NC(C)=O)C(=O)NCc1cccc(F)c1 | > 400 mg/kg | >58 | inactive | inactive | inactive | inactive | 6.7 | – | – | – | – | –
2 | O=C1NC(=O)C(c2ccccc2)(c2ccccc2)N1 [PHENYTOIN] | – | – | inactive | inactive | inactive | inactive | – | 51 s | – | – | – | –
3 | COC[C@@H](NC(C)=O)C(=O)NCc1ccc(OC(F)(F)F)cc1 | 63 mg/kg | 37 | inactive | inactive | inactive | inactive | 3.6 | – | 3.6 mg/kg | 1.7 mg/kg | 13 mg/kg | –
4 | COC[C@@H](NC(C)=O)C(=O)NCc1ccc(Cl)cc1 | > 200 mg/kg | >200 | inactive | inactive | inactive | inactive | 5.6 | 2 s | 5 mg/kg | 1 mg/kg | 28 mg/kg | –
5 | COC[C@@H](NC(C)=O)C(=O)NCc1ccc(N=[N+]=[N-])cc1 | > 250 mg/kg | >64 | inactive | inactive | inactive | inactive | – | 0 s | 8.4 mg/kg | – | – | 6 mg/kg
6 | CCCC(CCC)C(=O)[O-].[Na+] [VALPROATE SODIUM] | – | – | inactive | inactive | inactive | inactive | – | – | 270 mg/kg | – | – | 210 mg/kg
7 | COCC#Cc1ccc(CNC(=O)[C@@H](COC)NC(C)=O)cc1 | 100 mg/kg | 5.5 | inactive | inactive | inactive | inactive | 1.5 | – | 10 mg/kg | 18 mg/kg | 15 mg/kg | –
8 | CCCc1ccc(CNC(=O)[C@@H](COC)NC(C)=O)cc1 | > 30 mg/kg | – | inactive | inactive | inactive | inactive | 1.5 | – | 8.5 mg/kg | < 30 mg/kg | 13 mg/kg | –
9 | C=Cc1ccc(CNC(=O)[C@@H](COC)NC(C)=O)cc1 | – | >20 | inactive | inactive | inactive | inactive | 4.6 | 0 s | 3.5 mg/kg | 7.6 mg/kg | 16 mg/kg | –
10 | COC[C@@H](NC(C)=O)C(=O)NCc1ccccc1 [LACOSAMIDE] | > 500 mg/kg | >130 | inactive | inactive | inactive | inactive | 6 | 0 s | – | – | – | –
11 | COC[C@@H](NC(C)=O)C(=O)NCc1ccc(C)cc1 | > 500 mg/kg | >62 | inactive | inactive | inactive | inactive | 3 | – | 11 mg/kg | 8.1 mg/kg | 31 mg/kg | –
12 | COC[C@@H](NC(C)=O)C(=O)NCc1ccc(F)cc1 | 125 mg/kg | >48 | inactive | inactive | inactive | inactive | 6.7 | – | – | – | – | –
13 | COCc1ccc(CNC(=O)[C@@H](COC)NC(C)=O)cc1 | > 500 mg/kg | >11 | inactive | inactive | inactive | inactive | 2.3 | 12 s | 73 mg/kg | – | – | 87 mg/kg
14 | COC[C@@H](NC(C)=O)C(=O)NCc1ccc(Br)cc1 | 300 mg/kg | 61 | inactive | inactive | inactive | inactive | 3.5 | – | 8.7 mg/kg | 4.9 mg/kg | 30 mg/kg | –
15 | COC[C@@H](NC(C)=O)C(=O)NCc1ccc(I)cc1 | > 500 mg/kg | >43 | inactive | inactive | inactive | inactive | 2.6 | 0 s | 16 mg/kg | 12 mg/kg | 41 mg/kg | 12 mg/kg
16 | COCCCc1ccc(CNC(=O)[C@@H](COC)NC(C)=O)cc1 | > 500 mg/kg | >32 | inactive | inactive | inactive | inactive | 3.1 | 21 s | 20 mg/kg | – | 62 mg/kg | –
17 | COC[C@@H](NC(C)=O)C(=O)NCc1ccc(C#N)cc1 | > 30 mg/kg | – | inactive | inactive | inactive | inactive | >3.3 | – | 150 mg/kg | > 30 mg/kg | > 500 mg/kg | –
